Bioassay records from PubChem.
The list is not random: actives were taken first. Their share in the collection is about 1.6%.
core dimer inh = HCV core protein dimerization inhibition; TR-FRET GST/Flag-core106 dimerization, 1536-well; inhibition, % at 5 µM; actives 0.33% (n = 300,000);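 active = inhibition above the mean of all tested compounds plus 3 SD, set per screening campaign, cut at about 45% in these data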
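System – GST-tagged and Flag-tagged HCV core protein residues 1-106 · Repeats – one well for each compound · Technique – TR-FRET 671 and 617 nm emission · Doses – one concentration, 5 µM, in 0.5% DMSO · Times – 4 h, 22.5 °C incubation · Also added – Eu donor and XL665 acceptor anti-tag antibodies · Measure – percent inhibition of core106 dimerization signal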
IMP-1 inh-1 = blocks Pseudomonas aeruginosa IMP-1 metallo-beta-lactamase; purified IMP-1, nitrocefin hydrolysis, epi-absorbance fluorescence; inhibition, % at 5.6 µM; actives 0.45% (n = 290,000);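 active = inhibition above the mean plus 3 SD of all compounds in the same screening run, cut at about 4.5% in these data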
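system = purified recombinant IMP-1 beta-lactamase | amount = 0.2 nM IMP-1, as dispensed | medium = HEPES buffer pH 7.1 with ZnSO4 and Brij 35 | times = 25 °C, 15 min preincubation, 25 min reaction | detection = plate fluorescence quenching by hydrolysis product, ex 480/em 530 nm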
VIM-2 inhibitor = inhibitors of Pseudomonas aeruginosa VIM-2 metallo-beta-lactamase. actives 0.89% (n = 290,000). purified VIM-2, nitrocefin hydrolysis, epi-absorbance fluorescence. inhibition, % at 5.6 µM;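 active = inhibition above the mean of all tested compounds plus 3 SD, cutoff set per screening run, cut at about 7.5% in these data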;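 also: red hydrolysis product quenches plate fluorescence so inhibitors raise well fluorescence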
DNA FID counter = counter-screen for HCV NS3 helicase inhibitors: DNA intercalator displacement; DNA fluorescent intercalator displacement, fluorescence; AID 1845; inhibition, % at 7.9 µM; actives 0.17% (n = 290,000); in the data active = inhibition above about 37%;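 also: higher means more ethidium bromide displaced from hairpin DNA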
IMP-1 inh-2 = IMP-1 inhibition, counter-screen for VIM-2 inhibitors. shares compounds with VIM-2 inhibitor. purified IMP-1, nitrocefin hydrolysis, epi-absorbance fluorescence. inhibition, % at 5.6 µM. 1,300 tested, under 10 active. AID 1856; call rule not given here
VIM-2 FRET inh = counter-screen for VIM-2 inhibitors: epi-absorbance artifacts via FRET; AID 1857; inhibition, % at 5.6 µM; purified VIM-2, CCF2 FRET substrate hydrolysis; actives 23% (n = 1,300); shares compounds with VIM-2 inhibitor;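 active = inhibition above the mean of all tested compounds plus 3 SD, cut at about 19% in these data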
TEM-1 counter = selectivity counter-screen for VIM-2 inhibitors: E. coli TEM-1 inhibitors. inhibition, % at 5.6 µM. AID 1866. Purified TEM-1, nitrocefin hydrolysis, epi-absorbance fluorescence. actives 3% (n = 1,300). shares compounds with VIM-2 inhibitor;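 active = inhibition above that campaign's mean inhibition plus 3 SD, cut at about 0.46% in these data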
Target sequence (P62593 whole entry, looked up): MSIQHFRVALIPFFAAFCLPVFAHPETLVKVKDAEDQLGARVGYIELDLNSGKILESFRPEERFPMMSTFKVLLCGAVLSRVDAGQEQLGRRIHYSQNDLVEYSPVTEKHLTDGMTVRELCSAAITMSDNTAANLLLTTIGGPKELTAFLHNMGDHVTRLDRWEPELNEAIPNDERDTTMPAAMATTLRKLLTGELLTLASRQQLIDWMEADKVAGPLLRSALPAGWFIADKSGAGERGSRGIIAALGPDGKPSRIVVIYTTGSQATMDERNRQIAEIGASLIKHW
VIM-2 inh conf = confirmation of P. aeruginosa VIM-2 metallo-beta-lactamase inhibitors. shares compounds with VIM-2 inhibitor. actives 96% (n = 1,300). purified VIM-2, nitrocefin hydrolysis, epi-absorbance. AID 2187. inhibition, % at 5.6 µM;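 active = inhibition of the VIM-2 beta-lactamase enzyme above about 11% from the earlier first-round screen, limit read from the data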
Numbers stand for hits; i = inactive; nt = no result given.

SMILES | core dimer inh | IMP-1 inh-1 | VIM-2 inhibitor | DNA FID counter | IMP-1 inh-2 | VIM-2 FRET inh | TEM-1 counter | VIM-2 inh conf
CCc1nnc2c(N(C)C)nc3ccccc3n12 | i | i | 16.3 | i | i | i | i | 31.2
COc1ccc(-n2ncc3c2CC(C)(C)CC3NC(=O)CCC2=NNC(=O)CC2)cc1 (configuration not stated) | i | i | i | i | nt | nt | nt | nt
COc1ccc(Cc2nnc(SC(C)C(=O)Nc3ccc(C(N)=O)cc3)o2)cc1 (configuration not stated) | i | nt | nt | nt | nt | nt | nt | nt
S=c1[nH]nc(-c2cccs2)n1Cc1ccccc1 | i | i | 43 | i | i | 67 | i | 51
O=C(NCc1cccc(Cl)c1)c1cccc(OC2CCN(C(=O)C3CC3)CC2)c1 | i | i | 25.3 | i | i | i | i | i
Cc1nccc(-c2ccc(-n3cnc4ccccc43)cc2)n1 | i | i | 17 | i | i | i | i | 33
Cc1ccc(CN2C(=O)CCC2C(=O)NC2CC2)cc1 (configuration not stated) | i | i | i | i | nt | nt | nt | nt
CCC(C)C(=O)Nc1ncc2c(n1)CC(c1cccs1)CC2=O (configuration not stated) | i | i | i | i | nt | nt | nt | nt
Cc1nnc2c(N3CCN(C(=O)c4ccco4)CC3)nc3ccccc3n12 | i | i | 12.8 | i | i | i | i | 18.6
Nc1nc(NC(=O)c2ccc(Cl)cc2)nn1-c1ccccc1 | i | i | i | i | nt | nt | nt | nt
Cc1ccc2cccc(NC3OC(=O)c4ccccc43)c2n1 (configuration not stated) | i | i | 14 | i | i | i | i | i
COc1ccc(C(=O)CN2CCN(c3ccc(F)cc3)CC2)cc1OC | i | i | i | i | nt | nt | nt | nt
COc1cc(Br)cc2cc(C(=O)OC3CCN(C)CC3)c(=O)oc12 | i | i | 14 | i | i | i | i | 22
O=P(O)(O)c1ccccc1OCc1ccccc1 | i | i | 55 | i | i | 81 | i | 68
CCCc1cc(N2CCN(C(=O)c3ccco3)CC2)n2c(nc3ccccc32)c1C#N | i | i | 14.3 | i | i | i | i | 28.4
CC(Oc1ccccc1)C(=O)Nc1ccccc1O (configuration not stated) | i | i | i | i | nt | nt | nt | nt
O=C(CCN1C(=O)/C(=C/c2ccco2)SC1=S)Nc1ccc(C(=O)O)c(O)c1 | i | i | i | i | nt | nt | nt | nt
Cc1c(C)c2c(OCC(=O)N[C@@H](C)C(=O)O)cc3c(c2oc1=O)CCC(C)(C)O3 | i | i | 46 | i | i | 70 | i | 53
Cn1c(SCC(=O)Nc2ccc(NC(=O)c3cccs3)cc2)nnc1-c1ccncc1 | i | i | i | i | nt | nt | nt | nt
O=C(CSc1nnc(NC(=O)c2ccccc2)s1)NCc1ccco1 | i | i | 25 | i | i | 44 | i | 28
O=C1CCCC/C1=C/Nc1cccc(C(F)(F)F)c1 | i | i | 13 | i | i | 30 | 1.4 | 25
CSc1ccccc1OCc1cc(C(=O)NC(C)Cn2cncn2)no1 (configuration not stated) | i | i | i | i | nt | nt | nt | nt
O=C(Nc1ccc(N2CCOCC2)cc1)c1ccc(Br)o1 | i | i | i | i | nt | nt | nt | nt
Cc1c(OC(C)C(=O)NCc2ccccn2)ccc2c3c(c(=O)oc12)CCCC3 (configuration not stated) | i | i | 16 | i | i | i | i | 23
O=C(NCc1ccc2[nH]c3c(c2c1)CCCC3)N1CCOCC1 | i | i | i | i | nt | nt | nt | nt
SMILES | core dimer inh | IMP-1 inh-1 | VIM-2 inhibitor | DNA FID counter | IMP-1 inh-2 | VIM-2 FRET inh | TEM-1 counter | VIM-2 inh conf
CCN(CC)c1ccc(-c2nn3c(-c4ccccc4OC)nnc3s2)cc1 | i | i | 13 | i | i | i | i | i
CCN(CC)S(=O)(=O)c1ccc(C(=O)NCc2ccc3[nH]c4c(c3c2)CCCC4)cc1 | i | i | 14 | i | i | 28 | i | 20
O=c1[nH]c2cc3c(cc2cc1CN(Cc1cccnc1)C(=S)NCc1ccco1)OCCO3 | i | i | 18 | i | i | i | i | i
O=C(N/C(=C\c1cccs1)C(=O)N1CCOCC1)c1cccs1 | i | i | i | i | nt | nt | nt | nt
O=C(CSc1nnc(NC(=O)c2cccc(Br)c2)s1)NCC1CCCO1 (configuration not stated) | i | i | i | i | nt | nt | nt | nt
COc1ccc2oc(C(=O)Nc3nc4ccc(S(C)(=O)=O)cc4s3)c(C)c2c1 | i | nt | nt | nt | nt | nt | nt | nt
CCOc1ccc(CCNC(=O)CCC(=O)Nc2ccc3nc(N4CCN(C)CC4)cc(C)c3c2)cc1OCC | i | i | i | i | nt | nt | nt | nt
Cc1c(CC(=O)O)c(=O)oc2c(C)c3occ(-c4ccc(F)cc4)c3cc12 | nt | i | 15 | i | i | i | i | 25
Cc1cc(NCCCn2ccnc2)n2ncc(-c3ccccc3)c2n1 | i | i | 57 | i | i | i | 1.4 | 73
CCSc1nccc(-c2nn(-c3ccc(C)cc3)ccc2=O)n1 | i | i | 28 | i | i | i | i | 39
Cc1cc(NCCCn2ccnc2)n2nc(C)c(-c3ccc(Cl)cc3)c2n1 | i | i | 50 | i | i | i | i | 60
CN(CCCNS(=O)(=O)c1cccc2cccnc12)Cc1ccccc1 | i | i | i | i | nt | nt | nt | nt
COCCn1c(COc2ccc(C)cc2)nc2ccccc21 | i | i | i | i | nt | nt | nt | nt
COc1cccc(C(=O)NC2CC3CCCC(C2)N3CC(=O)Nc2ccc(N(C)C)cc2)c1 (configuration not stated) | i | i | i | i | nt | nt | nt | nt
Cc1cc(OCC(=O)NCCCn2ccnc2)c2c(C)c(C)c(=O)oc2c1 | i | i | 80 | i | i | i | i | 85
Cc1cc(OCC(=O)NCCN2CCOCC2)c2c(C)c(C)c(=O)oc2c1 | i | i | 19 | i | i | i | i | 29
Nc1ccccc1Oc1ncc(C(F)(F)F)cc1Cl | i | i | i | i | nt | nt | nt | nt
Cc1cccc(Cn2c(NCCO)nc3c2c(=O)n(C)c(=O)n3C)c1 | i | i | i | i | nt | nt | nt | nt
COc1ccc(OC)c(C2C(C(=O)c3ccc(C)o3)=C(O)C(=O)N2c2cc(C)on2)c1 (configuration not stated) | i | i | i | i | nt | nt | nt | nt
Cc1ccc(C)c(COC(=O)CCN=C2NS(=O)(=O)c3ccccc32)c1 | i | nt | nt | nt | nt | nt | nt | nt
CCOC(=O)c1sc(N)c(C#N)c1COC(=O)CNC(=O)c1cc(OC)c(OC)c(OC)c1 | i | i | i | i | nt | nt | nt | nt
CN(C)S(=O)(=O)c1ccc(NC(=O)COc2ncnc3sccc23)cc1 | i | i | 22 | i | i | i | i | i
COCCN1CCN(C(=O)c2cc(COc3ccc(Cl)cc3OC)on2)CC1 | i | i | i | i | nt | nt | nt | nt
Cc1oc2c(C)c3oc(=O)c(CCC(=O)NCCCn4ccnc4)c(C)c3cc2c1C | i | i | 24.4 | i | i | i | i | 30.4
